The test system of series [1] is LNCaP. The series can be described thus: Downregulation of survivin expression in human LNCAP cells at 0.1 to 30 uM after 24 hrs by Western blot analysis. Format: functional, cell-based. A digest of the protocol:
(§1)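 Western blot: cells homogenized and spun at 10,000 g for 15 min. Supernatant kept as cytoplasmic fraction; nuclear proteins extracted with a kit. Denatured proteins run on gels, transferred to PVDF, probed with specific antibodies, and detected by enhanced chemiluminescence.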

Series [2] has as its system LNCaP. The series can be described thus: Inhibition of Akt phosphorylation in human LNCAP cells at 0.1 to 30 uM after 30 mins by Western blot analysis. It counts as cell-based. The essentials: as §1
The subject of series [3] is LNCaP. The series can be described thus: Induction of apoptosis in human LNCAP cells at 30 uM after 72 hrs by AnnexinV staining based fluorescent microscopy. Format: functional, cell-based. A digest of the protocol: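 LNCaP cells (5 10^4) plated on coverslips coated with 1% gelatin and treated 72 h. Annexin V kit staining, fixation in 2% formaldehyde, nuclei counterstained with 10 µg/ml DAPI. Annexin V-positive cells counted by fluorescence microscopy.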

In series [4] the test system is LNCaP. The series can be described thus: Cytotoxicity against human LNCAP cells assessed as cell viability after 4 days by CCK8 method. Format: functional, cell-based. The following applies: 96 h. A digest of the protocol: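 LNCaP cells grown in RPMI1640 with 10% FBS plus penicillin/streptomycin at 37 °C, 5% CO2. Cells seeded at 3 10^3 per well, cultured 24 h, then exposed to compound for 4 days. Viability read by CCK-8 absorbance, in triplicate.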

The subject of series [5] is LNCaP. Nature of the series: Antiapoptotic activity against human LNCAP cells assessed as cell survival at 10 uM after 1 day by CCK8 method. To be noted: 24 h, read-out: Activity. It counts as functional.
Series [6] has as its system LNCaP. Nature of the series: Downregulation of CK2alpha expression in human LNCAP cells assessed as reduction of nuclear protein level at 10 uM after 12 to 24 hrs by Western blot analysis. It counts as functional, cell-based. The essentials: as §1
Series [7] concerns LNCaP. Nature of the series: Induction of apoptosis in human LNCAP cells assessed as increase in caspase3 activation at >10 uM after 1 to 2 days. It counts as functional, cell-based. The essentials: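 LNCaP cells seeded at 1 10^4 per well, cultured 24 h, then treated 1 or 2 days. Caspase-3 activity read with a commercial caspase-3 kit in triplicate. Significance by Student's t-test, P < 0.05.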

Series [8] is described as follows: Cytotoxicity against human RWPE1 cells assessed as cell viability after 1 to 3 days by CCK8 method. Format: cell-based. The following applies: rwpe-1. The essentials:
(§2)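 Normal prostate RWPE-1 cells kept in keratinocyte serum-free medium with 0.05 mg/ml bovine pituitary extract and 5 ng/ml recombinant human EGF. Cells seeded at 1 10^4 per well, cultured 24 h, then treated 1–3 days. Viability measured by CCK-8 in triplicate.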

The subject of series [9] is LNCaP. The series can be described thus: Downregulation of CK2alpha expression in human LNCAP cells assessed as reduction of cytosolic protein level at 10 uM after 12 to 24 hrs by Western blot analysis. It counts as functional, cell-based. The essentials: as §1
Series [10] has as its system LNCaP. The series can be described thus: Cytotoxicity against human LNCAP cells assessed as cell viability at 10 uM by CCK8 method. It counts as functional, cell-based. To be noted: TDE = time-dependent effect.
Series [11] has as its system LNCaP. The series can be described thus: Cytotoxicity against human LNCAP cells assessed as cell viability at 1 to 10 uM after 1 day by luciferase assay. To be noted: 24 h, in the assay text read “by CCK-8 assay” for “by luciferase assay”. Format: cell-based. A digest of the protocol: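 LNCaP cells lentivirally transduced with an AR luciferase reporter and selected with 30 µg/ml puromycin. Cells at 4 10^4 per well, kept 1 day in 10% stripped FBS, then treated 1 day in 0.1% stripped FBS with or without 0.1 µM DHT. Luciferase measured for AR activation and CCK-8 for viability; Student's t-test.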

The nature of series [12]: Cytotoxicity against human RWPE1 cells assessed as cell viability at 10 uM after 3 days by CCK8 method. Format: cell-based, RWPE-1. To be noted: read-out: Activity. The essentials: as §2

Active and inactive are the calls of the source. No cut-off for these calls is given here.

Take `O=c1cc(N2CCOCC2)oc2c(-c3ccccc3)cccc12`: the outcome with LNCaP [1] was Active. For the same molecule, the inhibition entry with LNCaP [2] is “Active”.
As to `O=C(O)c1ccc2c(c1)nc(Nc1cccc(Cl)c1)c1ccncc12` [SILMITASERTIB], the result in the series with LNCaP [3], with LNCaP [6], in the series with LNCaP [7] and with LNCaP [9] was Active. The 50% inhibitory concentration (IC50) in the series on LNCaP [4] came out at 4.59 µM. In addition, in the series with LNCaP [5], the viability at 10 µM was found to be 72%. Also, the Activity entry in series [8] is “Non-toxic”; with LNCaP [10] it was “tde”; with LNCaP [11], “Non-toxic”. In addition, in series [12], the viability at 72 h, 10 µM came out at 94%.
